Only some compounds are listed: those with a hit (about 2.9% of all), similar ones and a draw of the others.
RanGTP-Impb inh = disruptors of Ran-importin-beta complex formation – biochemical, FRET, CFP-Ran, YFP-importin-beta, homogeneous, primary screen; cell-free CFP-Ran/YFP-importin-beta FRET ratio; inhibition, % (concentration not given with the values); 1.1% of 300,000 active;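 active = more than half of the replicate wells show a fall in the fluorescence ratio signal beyond about 16%, limit read from the data, passing the limit was not always enough; inconclusive = exactly half of the replicate wells pass the set limit; inactive = fewer than half of replicates pass the limit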;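 also: 0% = DMSO wells and 100% = Ran loaded with GDP instead of GTP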
Runt-SMMHC FRET = inhibitors of human RUNX1 Runt domain binding to CBFb-SMMHC; inhibition, % at 20 µM; Q01196+Q13951; 0.74% of 220,000 active; Cerulean-Runt/Venus-CBFb-SMMHC FRET ratio 530/480, 1 h;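 active = mean inhibition across duplicate retests at 20 µM reaching about 50%, limit read from the data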;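 also: 0% = DMSO wells and 100% = wells with excess untagged CBFb-SMMHC; inhibitors lower the FRET ratio by blocking Runt binding to CBFb-SMMHC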
proKLK7 act = activates the human kallikrein-7 zymogen | AID 652039 | purified proKLK7, EDANS-DABCYL substrate fluorescence; 100% is mature enzyme control, 0% vehicle | activation, % at 7 µM | P49862 | 0.9% of 370,000 active;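 active = activation above the mean of all tested compounds plus 3 SD, computed per campaign excluding outliers beyond control limits, cut at about 13% in these data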
Target sequence (P49862 whole entry, looked up): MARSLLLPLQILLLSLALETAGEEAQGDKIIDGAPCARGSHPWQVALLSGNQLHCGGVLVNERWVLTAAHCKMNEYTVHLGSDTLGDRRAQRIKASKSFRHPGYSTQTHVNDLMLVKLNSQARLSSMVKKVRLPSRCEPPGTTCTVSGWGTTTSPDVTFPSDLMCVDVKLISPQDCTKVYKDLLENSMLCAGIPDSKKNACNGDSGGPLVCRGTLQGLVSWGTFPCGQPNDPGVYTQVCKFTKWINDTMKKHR
Runt-CBFb FRET = blocks binding of human RUNX1 Runt domain to CBFb; Cerulean-Runt/Venus-CBFb FRET ratio 530/480, 1 h; inhibition, % at 20 µM; 0.46% of 220,000 active;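 active = inhibition over about 50% at 20 µM in the single-dose screen, limit read from the data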;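 also: 0% = DMSO wells and 100% = excess unlabeled CBFb competitor control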
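test system = Cerulean-tagged RUNX1 Runt domain (FRET donor) fusion protein | reagent = Venus-CBFb binding partner, 100 nM | incubation = protein complex preformed 1 h, compound exposure 1 h, room temperature, dark | detection = FRET fluorescence | read-out basis = loss of energy transfer signal | controls = 5 µM unlabeled CBFb as full-inhibition high control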
Wee1 stabilizer = human Wee1 degradation inhibition, primary screen; P30291; HeLa Luc-Wee1K328M stability, luciferase luminescence; 100% = proteasome inhibitor MG132 effect; reporter increase, % at 5 µM; 1.2% of 220,000 active; AID 1321;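 active = activation above the mean of all tested compounds plus 3 SD, set per screening run, cut at about 8.8% in these data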;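 also: cells exposed to compound for 20 h before luminescence read; 0% = DMSO alone and 100% = MG132 at 30 µM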
AI-2 QS modul = modulators of Vibrio harveyi AI-2 quorum sensing system; Vibrio harveyi JMH597 AI-2 luminescence/OD600 ratio, 9 h; hits give low values; strain lacks LuxN and CqsS sensors; 0 = neutral-control median; activity change, % at 7.5 µM; 0.4% of 300,000 active; in the data active = activity change below about -75%, passing the limit was not always enough; inconclusive = no clear call, values can overlap the other calls;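 also: luminescence divided by OD600 gain over 9 h not by final OD600 alone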
KLK7 act conf = confirmation of human kallikrein-7 zymogen activators; 68% of 3,200 active; activation, % at 7 µM; shares compounds with proKLK7 act; purified proKLK7, EDANS-DABCYL substrate fluorescence; scaled: vehicle 0, mature enzyme 100;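 active = activation, as change over the incubation, above the mean of all tested compounds plus 3 SD, cut at about 13% in these data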
EDANS-DABCYL int = optically interferes with EDANS-DABCYL signal, flagging KLK7 hits; 80% of 3,200 active; EDANS-DABCYL substrate fluorescence interference, no enzyme, 4 h; solvent 0%, active enzyme control 100%; shares compounds with proKLK7 act; activation, % at 7 µM; AID 686952;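 active = activation above the all-compound mean plus 3 SD, ignoring values outside control-based bounds, cut at about 4.8% in these data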;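 also: value is the 4 h activation minus the activation read at time zero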
EDANS interf = counter-screen for kallikrein-7 activators: EDANS-DABCYL interference, dose response; shares compounds with proKLK7 act; EDANS-DABCYL peptide fluorescence interference, no enzyme; EC50, µM; 20% of 250 active; AID 720493;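 active = compounds that raise the fluorescence signal in this interference counterscreen, with EC50 at or below 10 µM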;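 also: intact quenched peptide substrate alone read at 355 nm excitation and 520 nm emission; signal is fluorescence gain from T0 to T4 after four hours at room temperature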
The depositor's hits bear a star; i = inactive; ? = inconclusive; · = no result given.

SMILES	RanGTP-Impb inh	Runt-SMMHC FRET	proKLK7 act	Runt-CBFb FRET	Wee1 stabilizer	AI-2 QS modul	KLK7 act conf	EDANS-DABCYL int	others
COc1cc2c(cc1OC)CN(CC(=O)Nc1cccc([N+](=O)[O-])c1)CC2	0	·	28*	·	·	2	5	2
O=C(Nc1cccc(Cl)c1)OCCOCCOC(=O)Nc1cccc(Cl)c1	·	·	1	·	·	·	·	·
CCOc1ccc(-c2cc(C(=O)NCCCN3CCCC3)c3ccccc3n2)cc1	4	·	24*	·	·	6	-1	-5
O=C(CCNC(=O)Cn1ccc2ccccc2c1=O)NCCCN1CCN(c2ccc(F)cc2)CC1	2	-3	-1	·	-2	10	·	·
CCOC(=O)C1CCN(C(=O)c2cc3c(=O)n4ccccc4nc3s2)CC1	-1	·	42*	·	·	19	68*	71*
COc1ccc(/C=C/C(O)=C2/C(=O)NC3(C)CC2c2ccccc2O3)c(OC)c1OC (configuration not stated)	1	4	15*	-5	-1	-2	15*	10*	EDANS interf=>70
CN(C(=O)COC(=O)CSc1ccc(C(N)=O)cc1[N+](=O)[O-])C1CCCCC1	-5	·	0	·	·	30	·	·
NC(=O)c1c(NC(=O)c2ccc(S(=O)(=O)N3CCOCC3)cc2)sc2c1CCCCC2	2	-32	2	-4	4	29	·	·
CSc1nc2[nH]c3c(c2c2nnnn12)CCCC3	4	-3	14*	4	0	13	7	9.8*
CC(=O)Nc1c(-c2ccc(C)cc2)nc2ncccn12	·	·	10	·	·	·	·	·
CCC(NC(=O)OCc1ccccc1)C(=O)Oc1ccc2ccc(=O)oc2c1 (configuration not stated)	21*	·	75*	·	·	31	434*	455*
COc1ccc(-n2nc(C(=O)NCC(=O)Nc3cc(OC)c(OC)c(OC)c3)c3ccccc3c2=O)cc1OC	2	·	42*	·	·	15	66*	66*
CN(C)[C@H]1CCN(c2ccc3c(c2)OCCCN(C2CC2)S3(=O)=O)C1	·	·	0	·	·	·	·	·
CNC(C)C#Cc1ccc2c(=O)c3c(OC)cccc3oc2c1 (configuration not stated)	5	·	·	·	·	28	·	·
CNC(=S)NNC(=O)c1cccn(Cc2ccc(Cl)c(Cl)c2)c1=O	-1	-5	21*	2	-2	11	31*	34*
COC(=O)c1ccc(C(=O)Nc2ccc3nc(-c4cccnc4)[nH]c3c2)cc1	?	-94	20*	2	1	10	-14	-13
c1cc2c3c(cccc3c1)C(N1CCOCC1)=N2	-4	45	44*	-17	0	11	47*	46*
C[C@@H]1CN([C@@H](C)CO)C(=O)CCCn2nncc2CO[C@@H]1CN(C)C(=O)c1ccc(N2CCN(C)CC2)cc1	·	·	1	·	·	·	·	·
O=C(Nc1c(-c2ccccc2)nc2ncccn12)C1CC1	·	·	28*	·	·	·	28*	34*
COc1ccc(NC(=O)N(C)[C@H]2C[C@H]3c4[nH]c5ccccc5c4CCN3C(=O)[C@H]2[C@H](C)O)cc1	·	·	88*	·	·	·	8	9.5*
C#CCOCCOCCOCCNc1nc(N2CCN(C(=O)[C@H](CC(N)=O)n3cc(C(N)[C@H](C)CC)nn3)CC2)nc(N2CCN(C(=O)[C@H](CC(N)=O)n3cc(C(N)[C@@H](C)CC)nn3)CC2)n1 (some centres not stated)	·	·	0	·	·	·	·	·
O=C(N=Nc1c(O)[nH]c2ccccc12)c1cccc(S(=O)(=O)Nc2ccccc2Cl)c1	2	-8	0	1	6	40	·	·
CCNC(=O)C(Cc1ccccc1)NC(=O)OCc1ccccc1 (configuration not stated)	3	·	0	·	-2	10	·	·
CCN(CC)CCN1C2=C(C(=O)CC(C)(C)C2)C(c2cccc(F)c2)C2=C1CC(C)(C)CC2=O	96*	86*	16*	83*	1	32	-6	-3
O=C(COC(=O)c1cc(Br)ccc1O)NNC(=O)c1ccc([N+](=O)[O-])cc1	-1	·	26*	·	·	12	40*	38*
SMILES	RanGTP-Impb inh	Runt-SMMHC FRET	proKLK7 act	Runt-CBFb FRET	Wee1 stabilizer	AI-2 QS modul	KLK7 act conf	EDANS-DABCYL int	others
CCCn1c(/C=C/c2cc[n+](C)cc2)nc2ccccc21	-154	·	50*	·	·	10	61*	72*
CS(=O)(=O)NN1C(=O)c2ccccc2NC1c1ccccc1F (configuration not stated)	0	·	35*	·	·	16	4	8.2*
COc1ccc(C2NCCc3cc(OC)c(OC)cc32)cc1OC (configuration not stated)	0	-1	3	0	1	18	·	·
O=c1c2cc(N3CCOCC3)ccc2[nH]c(=S)n1CCCN1CCCCC1	-2	-17	121*	-4	-1	16	29*	24*	EDANS interf=>69
CCOc1c2ccc(C(=O)NCc3ccc(OC)cc3)cc2nn1CCOC	1	4	13*	-1	1	2	-4	-5
N#Cc1ccc(-c2ccc(OCC(=O)Nc3cccnc3)cc2)cc1	-1	·	18*	·	·	29	-1	-1
Cc1ccc(NC(=O)Cc2nnc(SCC(=O)NC3CCCC3)n2C)cc1C	6	·	0	·	·	-3	·	·
COC(=O)c1ccc(Oc2c(C)oc3c(CN4CCN(C)CC4)c(O)ccc3c2=O)cc1	3	3	65*	1	-3	20	79*	73*
O=c1cc(-c2ccccc2Cl)oc2cc(O)cc(O)c12	0	-2	0	-3	-1	16	·	·
CC(=O)N1CCc2c(sc(NC(=O)CS(=O)(=O)c3ccc(F)cc3)c2C#N)C1	2	·	1	·	·	14	·	·
O=C(NCc1cccs1)c1cc2c(s1)-c1ccccc1OC2	4	-20	-18	-4	-3	-5	·	·
Cc1oc(-c2cc(F)cc(F)c2)nc1CN1CCSCC1	-4	1	-1	2	-3	10	·	·
CCN1CCN(Cc2c(O)ccc3c2O/C(=C\c2ccccc2)C3=O)CC1	-2	88*	42*	-65	0	27	25*	39*
CCCc1cc(=O)oc2cc(OCC(=O)N(C)C)c(Cl)cc12	0	2	0	0	1	7	·	·
CCN(CC)CCNC(=O)c1ccc(Sc2ccc(C)cc2)c(NC(C)=O)c1	-3	-1	-1	0	0	-10	·	·

From PubChem BioAssay
